Values after ≈ are worked out from the molar mass of the structure shown.
Assays:
Talaromyces funiculosus [1] = experiment: Antifungal activity against Penicillium funiculosum ATCC 36839 after 72 hrs by serial dilution method; format: functional; settings: ATCC 36839, 72 h
In short: (§1)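 Modified microdilution MIC. Spores were washed from malt agar cultures with sterile 0.85% saline containing 0.1% Tween 80 and adjusted to about 1.0 × 10^5 per 100 µl well in malt broth. Compounds were dissolved in DMSO (1 mg/ml). Plates incubated 72 h at 28 °C. MIC is the lowest concentration with no visible growth under a binocular microscope. Bifonazole and ketoconazole were the references.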

Penicillium ochrochloron [2] = experiment: Antifungal activity against Penicillium ochrochloron ATCC 9112 after 72 hrs by serial dilution method; format: functional; settings: ATCC 9112, 72 h; in short: as §1
Trichoderma viride [3] = experiment: Antifungal activity against Trichoderma viride IAM 5061 after 72 hrs by serial dilution method; format: functional; settings: IAM 5061, 72 h; in short: as §1
Aspergillus fumigatus [4] = experiment: Antifungal activity against Aspergillus fumigatus human isolate after 72 hrs by serial dilution method; format: functional; in short: as §1
Aspergillus niger [5] = experiment: Antifungal activity against Aspergillus niger ATCC 6275 after 72 hrs by serial dilution method; format: functional; settings: ATCC 6275, 72 h; in short: as §1
Aspergillus flavus [6] = experiment: Antifungal activity against Aspergillus flavus ATCC 9643 after 72 hrs by serial dilution method; format: functional; settings: ATCC 9643, 72 h; in short: as §1
Aspergillus versicolor [7] = experiment: Antifungal activity against Aspergillus versicolor ATCC 11730 after 72 hrs by serial dilution method; format: functional; settings: ATCC 11730, 72 h; in short: as §1
Fulvia fulva [8] = experiment: Antifungal activity against Fulvia fulva after 72 hrs by serial dilution method; format: functional; in short: as §1
Talaromyces funiculosus [9] = experiment: Antifungal activity against Penicillium funiculosum ATCC 36839 treated for 72 hrs followed by sub-cultivated for 5 days by serial dilution method; format: functional
In short: (§2)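 MFC obtained after the 72 h, 28 °C malt-broth microdilution (spore inoculum about 1.0 × 10^5 per well, compounds from 1 mg/ml DMSO). 2 µl was serially subcultured into 100 µl broth per well and incubated a further 5 days at 28 °C. MFC is the lowest concentration with no visible growth, taken as 99.5% killing of the original inoculum.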

Penicillium ochrochloron [10] = experiment: Antifungal activity against Penicillium ochrochloron ATCC 9112 treated for 72 hrs followed by sub-cultivated for 5 days by serial dilution method; format: functional; in short: as §2
Trichoderma viride [11] = experiment: Antifungal activity against Trichoderma viride IAM 5061 treated for 72 hrs followed by sub-cultivated for 5 days by serial dilution method; format: functional; in short: as §2
Aspergillus fumigatus [12] = experiment: Antifungal activity against Aspergillus fumigatus human isolate treated for 72 hrs followed by sub-cultivated for 5 days by serial dilution method; format: functional; in short: as §2
Aspergillus niger [13] = experiment: Antifungal activity against Aspergillus niger ATCC 6275 treated for 72 hrs followed by sub-cultivated for 5 days by serial dilution method; format: functional; in short: as §2
Aspergillus flavus [14] = experiment: Antifungal activity against Aspergillus flavus ATCC 9643 treated for 72 hrs followed by sub-cultivated for 5 days by serial dilution method; format: functional; in short: as §2
Aspergillus versicolor [15] = experiment: Antifungal activity against Aspergillus versicolor ATCC 11730 treated for 72 hrs followed by sub-cultivated for 5 days by serial dilution method; format: functional; in short: as §2
Fulvia fulva [16] = experiment: Antifungal activity against Fulvia fulva treated for 72 hrs followed by sub-cultivated for 5 days by serial dilution method; format: functional; in short: as §2
Staphylococcus aureus [17] = experiment: Antibacterial activity against Staphylococcus aureus ATCC 6538 after 24 hrs by micro dilution method; format: functional; settings: ATCC 6538, 24 h
In short: (§3)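 Microdilution MIC in 96-well plates. Bacterial suspensions adjusted in sterile saline to 1.0 × 10^5 CFU/ml, giving 1.0 × 10^4 cfu per well in LB broth. Compounds tested at up to 1 mg/ml. Plates incubated 24 h. MIC taken as the lowest concentration with no visible growth under a binocular microscope. OD at 655 nm was also read against a blank and the positive control. Streptomycin and ampicillin were the positive controls.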

Bacillus cereus [18] = experiment: Antibacterial activity against Bacillus cereus clinical isolate after 24 hrs by micro dilution method; format: functional; in short: as §3
Micrococcus flavus [19] = experiment: Antibacterial activity against Micrococcus flavus ATCC 10240 after 24 hrs by micro dilution method; format: functional; settings: ATCC 10240, 24 h; in short: as §3
Listeria monocytogenes [20] = experiment: Antibacterial activity against Listeria monocytogenes NCTC 7973 after 24 hrs by micro dilution method; format: functional; settings: NCTC 7973, 24 h; in short: as §3
Pseudomonas aeruginosa [21] = experiment: Antibacterial activity against Pseudomonas aeruginosa ATCC 27853 after 24 hrs by micro dilution method; format: functional; settings: ATCC 27853, 24 h; in short: as §3
Enterobacter cloacae [22] = experiment: Antibacterial activity against Enterobacter cloacae human isolate after 24 hrs by micro dilution method; format: functional; in short: as §3
Salmonella typhimurium [23] = experiment: Antibacterial activity against Salmonella Typhimurium ATCC 13311 after 24 hrs by micro dilution method; format: functional, Salmonella enterica subsp. enterica serovar Typhimurium; settings: Salmonella enterica, ATCC 13311, 24 h; in short: as §3
Escherichia coli [24] = experiment: Antibacterial activity against Escherichia coli ATCC 35210 after 24 hrs by micro dilution method; format: functional; settings: ATCC 35210, 24 h; in short: as §3
Staphylococcus aureus [25] = experiment: Antibacterial activity against Staphylococcus aureus ATCC 6538 treated for 24 hrs followed by sub-cultivated for 72 hrs by micro dilution method; format: functional
In short: (§4)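 2 µl from each well was serially subcultured into 100 µl fresh broth per well and incubated a further 72 h. MBC is the lowest concentration with no visible growth, taken as 99.5% killing of the original inoculum. Streptomycin and ampicillin were the positive controls.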

Bacillus cereus [26] = experiment: Antibacterial activity against Bacillus cereus clinical isolate treated for 24 hrs followed by sub-cultivated for 72 hrs by micro dilution method; format: functional; in short: as §4
Micrococcus flavus [27] = experiment: Antibacterial activity against Micrococcus flavus ATCC 10240 treated for 24 hrs followed by sub-cultivated for 72 hrs by micro dilution method; format: functional; in short: as §4
Listeria monocytogenes [28] = experiment: Antibacterial activity against Listeria monocytogenes NCTC 7973 treated for 24 hrs followed by sub-cultivated for 72 hrs by micro dilution method; format: functional; in short: as §4
Pseudomonas aeruginosa [29] = experiment: Antibacterial activity against Pseudomonas aeruginosa ATCC 27853 treated for 24 hrs followed by sub-cultivated for 72 hrs by micro dilution method; format: functional; in short: as §4
Enterobacter cloacae [30] = experiment: Antibacterial activity against Enterobacter cloacae human isolate treated for 24 hrs followed by sub-cultivated for 72 hrs by micro dilution method; format: functional; in short: as §4
Salmonella typhimurium [31] = experiment: Antibacterial activity against Salmonella Typhimurium ATCC 13311 treated for 24 hrs followed by sub-cultivated for 72 hrs by micro dilution method; format: functional, Salmonella enterica subsp. enterica serovar Typhimurium; settings: Salmonella enterica; in short: as §4
Escherichia coli [32] = experiment: Antibacterial activity against Escherichia coli ATCC 35210 treated for 24 hrs followed by sub-cultivated for 72 hrs by micro dilution method; format: functional; in short: as §4

With `c1ccc(-c2ccc(C(c3ccccc3)n3ccnc3)cc2)cc1` (stereo not drawn) [BIFONAZOLE] the MIC (Talaromyces funiculosus [1]) was 640 µM (≈ 199 µg/mL), the MIC (Penicillium ochrochloron [2]) was 480 µM (≈ 149 µg/mL) and the MIC (Trichoderma viride [3]) was 640 µM (≈ 199 µg/mL). For the same compound, the MIC (Aspergillus fumigatus [4]) was 480 µM (≈ 149 µg/mL), the MIC (Aspergillus niger [5]) was 480 µM (≈ 149 µg/mL) and the MIC (Aspergillus flavus [6]) was 480 µM (≈ 149 µg/mL). For the same compound, the MIC (Aspergillus versicolor [7]) was 320 µM (≈ 99.3 µg/mL), the MIC (Fulvia fulva [8]) was 320 µM (≈ 99.3 µg/mL) and the MFC (Talaromyces funiculosus [9]) was 800 µM (≈ 248 µg/mL). For the same compound, the MFC (Penicillium ochrochloron [10]) was 640 µM (≈ 199 µg/mL), the MFC (Trichoderma viride [11]) was 800 µM (≈ 248 µg/mL) and the MFC (Aspergillus fumigatus [12]) was 640 µM (≈ 199 µg/mL). For the same compound, the MFC (Aspergillus niger [13]) was 640 µM (≈ 199 µg/mL), the MFC (Aspergillus flavus [14]) was 640 µM (≈ 199 µg/mL) and the MFC (Aspergillus versicolor [15]) was 640 µM (≈ 199 µg/mL). It also gave an MFC (Fulvia fulva [16]) of 640 µM (≈ 199 µg/mL).

Work on `CC(=O)N1CCN(c2ccc(OCC3COC(Cn4ccnc4)(c4ccc(Cl)cc4Cl)O3)cc2)CC1` (stereo not drawn) [KETOCONAZOLE] yielded an MIC (Talaromyces funiculosus [1]) of 380 µM (≈ 202 µg/mL), an MIC (Penicillium ochrochloron [2]) of 3800 µM (≈ 2020 µg/mL) and an MIC (Trichoderma viride [3]) of 4750 µM (≈ 2520 µg/mL). It also gave an MIC (Aspergillus fumigatus [4]) of 380 µM (≈ 202 µg/mL), an MIC (Aspergillus niger [5]) of 380 µM (≈ 202 µg/mL) and an MIC (Aspergillus flavus [6]) of 2850 µM (≈ 1510 µg/mL). The MIC (Aspergillus versicolor [7]) was 380 µM (≈ 202 µg/mL), the MIC (Fulvia fulva [8]) was 380 µM (≈ 202 µg/mL) and the MFC (Talaromyces funiculosus [9]) was 950 µM (≈ 505 µg/mL). The MFC (Penicillium ochrochloron [10]) was 3800 µM (≈ 2020 µg/mL), the MFC (Trichoderma viride [11]) was 5700 µM (≈ 3030 µg/mL) and the MFC (Aspergillus fumigatus [12]) was 950 µM (≈ 505 µg/mL). For the same compound, the MFC (Aspergillus niger [13]) was 950 µM (≈ 505 µg/mL), the MFC (Aspergillus flavus [14]) was 3800 µM (≈ 2020 µg/mL) and the MFC (Aspergillus versicolor [15]) was 950 µM (≈ 505 µg/mL). For the same compound, the MFC (Fulvia fulva [16]) was 950 µM (≈ 505 µg/mL).

In the case of `CN[C@@H]1[C@H](O[C@H]2[C@H](O[C@H]3[C@H](O)[C@@H](O)[C@H](N=C(N)N)[C@@H](O)[C@@H]3N=C(N)N)O[C@@H](C)[C@]2(O)C=O)O[C@@H](CO)[C@H](O)[C@H]1O` [STREPTOMYCIN], the MIC (Staphylococcus aureus [17]) is reported as 40 µM (≈ 23.3 µg/mL), the MIC (Bacillus cereus [18]) is reported as 90 µM (≈ 52.3 µg/mL) and the MIC (Micrococcus flavus [19]) is reported as 170 µM (≈ 98.9 µg/mL). For the same compound, the MIC (Listeria monocytogenes [20]) was 170 µM (≈ 98.9 µg/mL), the MIC (Pseudomonas aeruginosa [21]) was 170 µM (≈ 98.9 µg/mL) and the MIC (Enterobacter cloacae [22]) was 170 µM (≈ 98.9 µg/mL). For the same compound, the MIC (Salmonella typhimurium [23]) was 170 µM (≈ 98.9 µg/mL), the MIC (Escherichia coli [24]) was 260 µM (≈ 151 µg/mL) and the MBC (Staphylococcus aureus [25]) was 90 µM (≈ 52.3 µg/mL). The MBC (Bacillus cereus [26]) was 170 µM (≈ 98.9 µg/mL), the MBC (Micrococcus flavus [27]) was 340 µM (≈ 198 µg/mL) and the MBC (Listeria monocytogenes [28]) was 340 µM (≈ 198 µg/mL). It also gave an MBC (Pseudomonas aeruginosa [29]) of 340 µM (≈ 198 µg/mL), an MBC (Enterobacter cloacae [30]) of 340 µM (≈ 198 µg/mL) and an MBC (Salmonella typhimurium [31]) of 340 µM (≈ 198 µg/mL). The MBC (Escherichia coli [32]) was 520 µM (≈ 302 µg/mL).
